Measured values collected from several papers.
Compare with care: the assays were run in different laboratories.
Target: Serine/threonine-protein kinase TBK1 (TBK1, Homo sapiens, UniProt Q9UHD2)

SMILES	assay	setting	measurement	result
O=C(NCCCNc1nc(Nc2cccc(NC(=O)N3CCCC3)c2)ncc1C1CC1)C1CCC1	enzyme activity, inhibitor, radiometric	1 µM	remaining activity	-4%
O=C(NS(=O)(=O)c1ccc(NCC2CCOCC2)c([N+](=O)[O-])c1)c1ccc(N2CCN(Cc3ccc(C(F)(F)F)cc3-c3ccc(Cl)cc3)CC2)cc1Oc1cnc2[nH]ccc2c1	cell-free assay, competition with immobilised ligand	1 µM	remaining binding	74%
O=C(Nc1cccc(Nc2ncc(Br)c(NCCc3cnc[nH]3)n2)c1)N1CCCC1	enzyme activity, inhibitor, radiometric	1 µM	remaining activity	10%
C=CC(=O)Nc1cc(Nc2nccc(Nc3cc(Cl)c(F)cc3C(C)(C)O)n2)c(OC)cc1N1CC[C@@H](N(C)C)C1	enzyme activity, inhibitor	1 µM	inhibition	1%
CCCCNc1ncc2c(-c3ccc(F)cc3)nn(C[C@H]3CC[C@H](N)CC3)c2n1	target engagement in cells, inhibitor, chemoproteomics	20 mM	inhibition	9.8%
C[C@H](c1cccc(C#N)c1)n1cc(Cl)cc(C(N)=O)c1=N	cell-free assay, competition with immobilised ligand	1 µM	remaining binding	98%
CN(C)C1CCN(CC#Cc2nn(C3CCCC3)c3nc(NCc4ccccc4)ncc23)C1 (stereo not shown)	enzyme activity, inhibitor, FRET	0.1 µM	inhibition	2%
CO[C@@H](C)c1c(Nc2ccc([C@@H](N(C)C(=O)C3CCS(=O)(=O)CC3)C(F)(F)F)cc2)cnc2cc(Cl)nn12	cell-free assay, competition with immobilised ligand	1 µM	remaining binding	77%
CN1CC(Oc2cnc(C#N)cc2-c2ccn3nc(NC(=O)C4CC4)cc3c2)C1	enzyme activity, inhibitor	1 µM	inhibition	3%
Cc1ccc(Nc2nccc(N(C)c3ccc4c(C)n(C)nc4c3)n2)cc1S(N)(=O)=O	enzyme activity, inhibitor	0.3 µM	inhibition	22%
Cc1cc(NC(=O)c2cccc(S(F)(F)(F)(F)F)c2)cc(-n2ccn3nc(-c4cccnc4)cc23)c1	cell-free assay, competition with immobilised ligand	1 µM	remaining binding	49.7%
Cc1ccc(C(=O)NCc2ccsc2)cc1C#Cc1cn(C(C)C)c2ncnc(N)c12	enzyme activity, inhibitor	1 µM	activity vs control	87%
FC(F)(F)Oc1cccc(-c2cnc3ccc(-c4ccncc4)nn23)c1	enzyme activity, inhibitor, radiometric	1 µM	activity vs control	92%
COc1cc(/C=C/C(=O)CC(=O)/C=C/c2ccc(O)c(OC)c2)ccc1O	enzyme activity, inhibitor	1 µM	activity vs control	74%
O=C(Nc1cnc(Oc2ccc(F)cc2)nc1)N1CCc2ncccc2[C@@H]1c1ccc(F)cc1	cell-free assay, competition with immobilised ligand	1 µM	remaining binding	87%
COc1cc2ncnc(Nc3ccc(Oc4ccccc4)c(C)c3C)c2cc1OC	enzyme activity, inhibitor	1 µM	inhibition	0%

SMILES	assay	setting	measurement	result
NS(=O)(=O)c1ccc(CNc2ccnc(Nc3cccc(NC(=O)N4CCCC4)c3)n2)cc1	enzyme activity, inhibitor, radiometric	1 µM	remaining activity	68%
O=C1CCc2cc(Nc3cc(OC4CCOCC4)c([N+](=O)[O-])cc3Cl)ccc2N1	cell-free assay, competition with immobilised ligand	1 µM	remaining binding	100%
O=C1Nc2ccc(Cl)cc2C1=Cc1cc(Cl)c(O)c(Cl)c1	cell-free assay	0.5 µM	remaining signal	86.8%
c1cc(CN2CCOCC2)cc(Nc2nccc(NCCc3cnc[nH]3)n2)c1	enzyme activity, inhibitor, radiometric	1 µM	remaining activity	50%
CN1CCN(c2cnc3c(C4CCN(C(=O)c5ccc(OC(F)(F)F)cc5N)CC4)ncnc3c2)CC1	cell-free assay, competition with immobilised ligand	1 µM	remaining binding	61%
CN1CCc2cc(Nc3ncc(C4CC4)c(NCCCNC(=O)C4CCC4)n3)ccc2C1	enzyme activity, inhibitor, radiometric	1 µM	remaining activity	1%
C[S+]([O-])c1ccc(-c2nc(-c3ccncc3)c(-c3ccc(F)cc3)[nH]2)cc1 (stereo not shown)	cell-free assay	0.5 µM	remaining signal	99.7%
Nc1ncnc2occ(-c3ccc(NC(=O)Nc4cc(C(F)(F)F)ccc4F)cc3)c12	cell-free assay, inhibitor	20 µM	remaining signal	23%
NS(=O)(=O)c1ccc(CNc2ccnc(Nc3cccc(CN4CCOCC4)c3)n2)cc1	enzyme activity, inhibitor, radiometric	1 µM	remaining activity	33%
CNC(=O)c1cc(Oc2ccc(NC(=O)Nc3ccc(Cl)c(C(F)(F)F)c3)cc2)ccn1	enzyme activity, inhibitor	10 µM	inhibition	10%
Cc1nn(CC(F)(F)F)cc1Nc1nccc(NCCc2cnc[nH]2)n1	enzyme activity, inhibitor, radiometric	1 µM	remaining activity	87%
N#CCCc1ccc2c(c1)-c1[nH]c3ccc([N+](=O)[O-])cc3c1CC(=O)N2	cell-free assay	0.5 µM	remaining signal	83.7%
NS(=O)(=O)c1ccc(CNc2nc(Nc3cccc(NC(=O)N4CCCC4)c3)ncc2Br)cc1	enzyme activity, inhibitor, radiometric	1 µM	remaining activity	1%
CCN(CC)CCNC(=O)c1c(C)[nH]c(/C=C2\C(=O)Nc3ccc(F)cc32)c1C	enzyme activity, inhibitor	0.3 µM	inhibition	42%
CN(C)C(=O)Cn1cc(-c2nc(C3(c4ccc(-c5cnc(N)nc5)cc4)CC3)no2)cn1	cell-free assay, competition with immobilised ligand	1 µM	remaining binding	87%
